From article PMC3575752 (Journal of nuclear medicine : official publication, Society …, 2009) come the findings set out here.

Series [1] relates to PC-3 PSMA− tumor xenografts. Kind of series: Ex vivo biodistribution in mice bearing PC-3. Details: species or system male NCr nude mice. Summed up: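 Male NCr nude mice with subcutaneous right-shoulder PC-3 xenografts (cells in serum-free medium; tumours 5–10 mm, 1–2 wk). 18F tracer, 3,700–7,400 kBq, by tail vein under isoflurane. Euthanised after 2 h imaging. Cardiac blood, major organs (including kidney) and tumour weighed and γ-counted. %ID/g from known-activity standards. n = 3; one-tailed t test, unequal variance.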

Series [2] concerns LNCaP PSMA+ tumor xenografts. Briefly: microPET/CT imaging of LNCaP. The class given is in vivo, male NCr nude mice. Particulars: 1 mg nonradioactive (2) 1 h before tracer, 120 min after injection. Summed up: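 LNCaP-xenograft male nude mice (tumours 5–10 mm) under isoflurane were pretreated with 1 mg unlabelled analogue in 200 μL Tris buffer. One hour later they received tail-vein 18F tracer (3,700–7,400 kBq). MicroPET/CT, 10-min acquisitions at 0, 1 and 2 h, list mode, 2D OSEM reconstruction.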

Series [3] has as its system PC-3 PSMA− tumor xenografts. Briefly: microPET/CT imaging of PC-3. Format: in vivo, male NCr nude mice. Particulars: PC-3 PSMA− xenograft, 2 h post-injection. A digest of the protocol: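 PC-3-xenograft male NCr nude mice (tumours 5–10 mm, 1–2 wk after subcutaneous inoculation) anaesthetised with isoflurane. Tail-vein 18F tracer, 3,700–7,400 kBq (100–200 μCi). MicroPET/CT, 10-min scans at 0, 1 and 2 h. List-mode data, 2D OSEM reconstruction.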

Series [4] addresses purified PSMA (Homo sapiens, UniProt Q04609). Kind of series: HPLC-based PSMA inhibition IC50 assay. Format: biochemical. Particulars: read-out: IC50, PSMA inhibition; PABGgG 1 μM, 15 min, 37°C, Tris pH 7.4. Summed up:
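Purified PSMA diluted in 50 mM Tris pH 7.4 with 1% Triton X-100 to give 15–20% uninhibited conversion. […] Shaken 15 min at 37°C, then quenched with 2% TFA in methanol and buffered with 0.1 M K2HPO4. After centrifugation, supernatant product measured by HPLC; IC50 calculated.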

purified PSMA, sequence (Q04609 whole entry): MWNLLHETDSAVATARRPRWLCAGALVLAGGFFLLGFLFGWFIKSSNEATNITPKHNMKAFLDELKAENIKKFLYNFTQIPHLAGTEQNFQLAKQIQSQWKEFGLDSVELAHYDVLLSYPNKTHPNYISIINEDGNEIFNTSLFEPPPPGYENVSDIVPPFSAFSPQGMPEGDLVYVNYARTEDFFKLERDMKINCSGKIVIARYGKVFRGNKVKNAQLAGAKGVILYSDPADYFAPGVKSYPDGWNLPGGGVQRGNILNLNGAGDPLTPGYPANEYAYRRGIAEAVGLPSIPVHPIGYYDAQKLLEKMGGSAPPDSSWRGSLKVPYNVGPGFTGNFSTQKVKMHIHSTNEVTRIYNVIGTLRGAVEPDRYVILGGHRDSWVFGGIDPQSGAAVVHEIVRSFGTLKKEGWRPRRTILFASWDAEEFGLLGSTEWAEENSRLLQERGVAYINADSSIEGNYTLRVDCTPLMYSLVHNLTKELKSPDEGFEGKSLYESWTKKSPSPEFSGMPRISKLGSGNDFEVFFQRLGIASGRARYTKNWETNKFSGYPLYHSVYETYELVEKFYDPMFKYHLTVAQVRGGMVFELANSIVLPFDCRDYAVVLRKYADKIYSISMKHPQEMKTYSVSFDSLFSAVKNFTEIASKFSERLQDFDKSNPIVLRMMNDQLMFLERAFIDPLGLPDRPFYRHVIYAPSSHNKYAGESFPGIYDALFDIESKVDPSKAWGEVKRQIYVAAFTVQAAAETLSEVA

On to `O=C(O)CC[C@H](NP(=O)(O)OC[C@H](NC(=O)CC[C@H](NC(=O)c1ccc([18F])cc1)C(=O)O)C(=O)O)C(=O)O` [compound 3, ^18F-S-2-((2-(S-4-(4-Fluorobenzamido)-4-Carboxybutanamido)-S-2-Carboxyethoxy) Hydroxyphosphoryl-Amino)-Pentanedioic Acid], for which the “tumor uptake in PSMA− control” value in series [1] (PC-3 tumor, 2 h post-injection) is given as 0.32 ± 0.14 %ID/g. In series [1] (PSMA− (PC-3) model, 2 h), this compound yielded a kidney uptake of 2.83 ± 0.9 %ID/g. In addition, the “PET tumor uptake after blocking” value in series [2] is given as “substantial decrease in tumor uptake”. In addition, the PET tumor signal entry in series [3] is listed as “no detectable tumor signal”.
For `O=C(O)CC[C@H](NP(=O)(O)OC[C@H](NC(=O)CC[C@H](NC(=O)c1ccc(F)cc1)C(=O)O)C(=O)O)C(=O)O` [compound 2, S-2-((2-(S-4-(4-Fluorobenzamido)-4-Carboxybutanamido)-S-2-Carboxyethoxy) Hydroxyphosphorylamino)-Pentanedioic Acid], the IC50 in series [4] worked out at 680 pM.

By IC50 is commonly meant the concentration needed to halve the response being measured.
